Laboratory results taken from PMC6989153 (Molecular pharmaceutics, 2019).
Like-named read-outs stand apart in the source and are kept apart here.

How the values were obtained:
[1] = type: in vivo, nude athymic mice; settings: for MRT (mean residence time): n=6
Summary of the method: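 Naive athymic nude mice (20–26 g) on standard chow received test compound by tail-vein injection: fluorescent analogs at 2.6μmol/kg, radioiodinated dose normalized to mass and body weight. Pre-dose blood was taken for background. Serial 10μL maxillary-puncture samples were collected into EDTA (n=6), and levels were read by fluorescence or gamma counting. Non-compartmental analysis gave clearance, AUC, AUMC and mean residence time, normalized to starting dose.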

Albumin [2] = molecular target: T1, Albumin (Homo sapiens, UniProt P02768); assay: Native gel electrophoresis of APC analogs in human plasma, albumin band; type: in vitro ADME; settings: for Albumin (signal in band on native gel): incubated 4 hrs at 37°C, means ± SEM; for albumin binding: native gel analysis
Summary of the method: (§1)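 Fresh, unfrozen human plasma was incubated with test compound (100nM) with shaking for 4 h at 37°C. Samples in sample buffer were run on non-denaturing Tris-glycine gels at a common voltage and duration. Band position and intensity were read by fluorescence imaging or by radioactivity scanning, followed by Coomassie staining. Standards were mouse albumin, human LDL, human HDL, gamma-globulins, alpha1-acid glycoprotein and fatty acid-free HSA.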

MDA-MB-231 breast cancer [3] = assay: Tumor uptake kinetics in tumor-bearing flank xenografts; type: in vivo; settings: MDA-MB-231 flank xenografts, IVIS fluorescence imaging, three mice
HDL = assay: Native gel electrophoresis of APC analogs in human plasma, HDL band; type: in vitro ADME; settings: incubated 4 hrs at 37°C, means ± SEM
Summary of the method: as §1

LDL = assay: Native gel electrophoresis of APC analogs in human plasma, LDL band; type: in vitro ADME; settings: incubated 4 hrs at 37°C, means ± SEM
Summary of the method: as §1

Albumin [4] = molecular target: T1, Albumin; assay: Partitioning in fresh unfrozen human plasma with intralipid, albumin binding; type: in vitro ADME
Summary of the method: (§2)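 Fresh, unfrozen human plasma was incubated with test compound plus varying intralipid (20% soybean oil, 1.2% egg yolk phospholipids, 2.25% glycerin emulsion), up to 20% v/v. Plasma partitioning runs were shaken for 4 h at 37°C, then ultracentrifuged at […] for 8 h. The layers were separated, and fluorescence (radiance efficiency) or radioactivity was measured in each, expressed as a percentage per fraction.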

lipoprotein fraction = type: in vitro ADME; settings: human plasma
Summary of the method: as §2

[5] = molecular target: fatty acid-free human serum albumin (HSA) (Homo sapiens, UniProt P02768); assay: Equilibrium dialysis; type: binding; settings: PBS, 37°C
Summary of the method: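 Fatty acid-free HSA was dissolved in PBS and loaded into a rapid equilibrium dialysis chamber, with PBS in the collection well. The device was shaken at 37°C, and small aliquots were drawn from the collection well over time. Concentration was measured by UV absorbance, or by gamma counting for radioiodinated compound.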

Log D determination = type: physicochemical; settings: octanol/water, pH 7.4
Summary of the method: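 Test compound (radioiodinated, or fluorescent) was added to octanol and equilibrated overnight. An equal volume of distilled water at pH 7.4 was added, and the mixture was rotated at room temperature, protected from light, for 48 h. The phases were separated, and relative concentrations were measured by gamma counting (radioiodinated compound) or by fluorescence plate reader (fluorescent analogs).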

MDA-MB-231 breast cancer [6] = settings: post-injection, tumor-bearing mice; cited from earlier work
[7] = nude athymic mice, tail-vein injection
[8] = nude athymic mice, tail-vein injection, normalized to starting dose
[9] = athymic nude, mouse, whole blood, intravenous

T1 sequence (P02768 25-609): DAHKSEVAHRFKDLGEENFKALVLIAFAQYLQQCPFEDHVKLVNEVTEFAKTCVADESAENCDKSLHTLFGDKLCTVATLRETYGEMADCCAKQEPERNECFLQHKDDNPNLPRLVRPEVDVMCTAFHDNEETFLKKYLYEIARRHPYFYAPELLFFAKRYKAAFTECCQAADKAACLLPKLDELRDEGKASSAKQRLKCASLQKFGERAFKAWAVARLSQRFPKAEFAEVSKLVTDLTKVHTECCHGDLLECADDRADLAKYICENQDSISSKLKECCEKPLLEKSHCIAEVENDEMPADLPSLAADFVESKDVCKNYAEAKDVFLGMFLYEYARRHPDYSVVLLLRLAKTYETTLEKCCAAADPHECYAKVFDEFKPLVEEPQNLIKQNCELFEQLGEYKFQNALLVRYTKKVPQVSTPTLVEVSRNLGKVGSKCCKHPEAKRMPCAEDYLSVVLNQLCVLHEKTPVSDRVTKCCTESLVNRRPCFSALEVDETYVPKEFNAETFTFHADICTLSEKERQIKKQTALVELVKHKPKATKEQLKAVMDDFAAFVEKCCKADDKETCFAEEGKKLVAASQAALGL
Sequence of fatty acid-free human serum albumin (HSA) (P02768 25-609): as above

Row | Compound | MRT (mean residence time) [1, 7] | AUC [1, 8] | AUMC [1, 8] | CL [1, 8] | Clearance [1, 8] | Albumin (signal in band on native gel) (Albumin [2]) | albumin binding (Albumin [2]) | HDL (signal in band on native gel) (HDL) | LDL (signal in band on native gel) (LDL) | other results
1 | CN1/C(=C/C=C2\CCCC(/C=C/C3=[N+](C)c4ccccc4C3(C)C)=C2c2ccc(CCCCCCCCCCCCCCCCCCOP(=O)(O)OCC[N+](C)(C)C)cc2)C(C)(C)c2ccccc21 [compound 1502, 1,3,3-trimethyl-2-[(E)-2-[(3E)-3-(2-[(2E)-1,3,3-trimethyl-2,3-dihydro-1H-indol-2-ylidene]ethylidene}−2-[4-(18-([2-(trimethylazaniumyl)ethylhosphonato]oxy)octadecyl)phenyl]cyclohex-1-en-1-yl]ethenyl]-3H-indol-1-ium] | 33.95 h | 13.16 h | 446.66 hr^2 | 0.08 L/h | 0.08 h⁻¹ | 69.88 ± 3.32 | 69.88% | 20.90 ± 2.57 | 9.21 ± 0.86 | time at which uptake into the cancer was first seen (MDA-MB-231 breast cancer [3]): 4.5 h; time of peak tumor uptake (MDA-MB-231 breast cancer [3]): 24 h
2 | C[N+](C)(C)CCOP(=O)([O-])OCCCCCCCCCCCCCCCCCCc1ccc(C2=C3C=CC=[N+]3[B-](F)(F)n3cccc32)cc1 [compound 1501, 18-[p-(4,4-difluoro-4-bora-3a,4a-diaza-s-indacene-8-yl)-phenyl]-octadecyl phosphocholine] | 236.07 h | 159.64 h | 37686.99 hr^2 | 0.01 L/h | 0.01 h⁻¹ | 82.64 ± 1.62 | 82.64% | 10.25 ± 1.25 | 7.11 ± 0.41 | albumin-binding percentage (Albumin [4]; 20% intralipid): 79.32%; albumin-binding percentage (Albumin [4]; no intralipid): 85.93%; lipoprotein percentage of fluorescence intensity (lipoprotein fraction; 20% v/v intralipid): 14.40%; lipoprotein percentage of fluorescence intensity (lipoprotein fraction; no intralipid): 7.33%
3 | C[N+](C)(C)CCOP(=O)([O-])OCCCCCCCCCCCCCCCCCCc1ccc(I)cc1 [NM404, 18-(p-Iodophenyl)octadecylphosphocholine] | – | 43.66 h | 4333.63 hr^2 | – | 0.02 h⁻¹ | 79.99 ± 0.22 | 79.99% | 15.42 ± 0.41 | 4.60 ± 0.28 | binding to fatty acid-free human serum albumin [5]: 96%; Clearance [1, 9]: 0.333 mL/min; MRT [1, 9]: 99.2 h; logD at 48 h (Log D determination): 2.07; time at which tumor uptake was seen (MDA-MB-231 breast cancer [6]): 24 h; time of peak tumor uptake (MDA-MB-231 breast cancer [6]): 72 h
